From ChEMBL document CHEMBL2331363, “Synthesis of a 2,4,6-trisubstituted 5-cyano-pyrimidine library and evaluation of its immunosuppressive activity in a Mixed Lymphocyte Reaction assay” (Bioorg Med Chem, 2013)

Key:
[1] = Immunosuppressive activity in human RPMI1788 cells cocultured with human PBMC assessed as inhibition of [3H]thymidine incorporation incubated for 6 days prior to [3H]thymidine addition measured after 18 hrs by liquid scintillation counting; assay type: functional, cell-based; details: RPMI-1788
Summary of the method: (§1)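 Effector PBMCs from heparinized healthy-donor blood were isolated over Lymphoprep and held at 1.2 × 10⁶ cells/mL in RPMI-1640 with 10% heat-inactivated FCS. Mitomycin-treated stimulator cells were at 0.45 × 10⁶ cells/mL. Cells were mixed with diluted compound and cultured at 37 °C, 5% CO₂. (methyl-³H)thymidine was added for the final 18 h, and filter-harvested cpm were counted by scintillation. Compounds were screened at one concentration, then dose-response IC₅₀ was determined. Values are means of two independent experiments.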

[2] = Immunosuppressive activity in human RPMI1788 cells cocultured with human PBMC assessed as inhibition of [3H]thymidine incorporation at 10 uM incubated for 6 days prior to [3H]thymidine addition measured after 18 hrs by liquid scintillation counting; assay type: functional; details: RPMI-1788; summary of the method: as §1

Structure (SMILES) | IC50 [1] | inhibition at 10 µM [2]
Cn1c(SCc2ccccc2)nc(-c2cccc(Cl)c2)c(C#N)c1=O | > 10 µM | 7%
CC(C)Nc1nc(Nc2ccc(Cl)cc2)nc(-c2ccc(Cl)cc2)c1C#N | > 10 µM | 0%
N#Cc1c(OCc2ccccc2)nc(Nc2ccc(Cl)cc2)nc1-c1ccc(Cl)cc1 | > 10 µM | 26%
N#Cc1c(-c2ccc(Cl)cc2)nc(Nc2ccc(Cl)cc2)nc1N1CCCCC1 | > 10 µM | 15%
Cc1ccc(Nc2nc(-c3ccc(Cl)cc3)c(C#N)c(N3CCCCC3)n2)cc1 | > 10 µM | 0%
N#Cc1c(-c2ccc(Cl)cc2)nc(Nc2ccccc2)[nH]c1=O | > 10 µM | 8%
CCn1c(SCc2ccccc2)nc(-c2ccc(Cl)cc2)c(C#N)c1=O | > 10 µM | 5%
CC(C)Nc1nc(Nc2ccc(Cl)cc2)nc(-c2ccccc2)c1C#N | 5.7 µM | 72%
CCOc1nc(Nc2ccc(Cl)cc2)nc(-c2ccccc2)c1C#N | > 10 µM | 38%
COc1ccc(-c2nc(Nc3ccc(Cl)cc3)[nH]c(=O)c2C#N)cc1 | > 10 µM | 0%
COc1nc(Nc2ccc(Cl)cc2)nc(-c2ccc(Cl)cc2)c1C#N | > 10 µM | 0%
CCOc1nc(SCc2ccccc2)nc(-c2cccc(Cl)c2)c1C#N | > 10 µM | 10%
N#Cc1c(OCc2ccccc2)nc(SCc2ccccc2)nc1-c1ccc(Cl)cc1 | > 10 µM | 22%
Cc1ccc(Nc2nc(-c3ccc(Cl)cc3)c(C#N)c(=O)[nH]2)cc1 | > 10 µM | 20%
CCCOc1nc(Nc2ccc(Cl)cc2)nc(-c2ccccc2)c1C#N | > 10 µM | 44%
N#Cc1c(-c2ccc(Cl)cc2)nc(Nc2ccc(Cl)cc2)nc1N1CCOCC1 | > 10 µM | 45%
Cn1c(SCc2ccccc2)nc(-c2ccc(Cl)cc2)c(C#N)c1=O | > 10 µM | 0%
N#Cc1c(NC2CCCCC2)nc(Nc2ccc(Cl)cc2)nc1-c1ccc(Cl)cc1 | > 10 µM | 1%
N#Cc1c(-c2cccc(Cl)c2)nc(Nc2ccc(Cl)cc2)[nH]c1=O | > 10 µM | 14%
CCCn1c(SCc2ccccc2)nc(-c2cccc(Cl)c2)c(C#N)c1=O | > 10 µM | 9%
CCOc1nc(Nc2ccc(Cl)cc2)nc(-c2ccc(Cl)cc2)c1C#N | > 10 µM | 0%

The next lines start with results.

IC50 [1] | Structure (SMILES) | inhibition at 10 µM [2]
> 10 µM | CCOc1nc(SCc2ccccc2)nc(-c2ccc(OC)cc2)c1C#N | 46%
> 10 µM | COc1ccc(-c2nc(SCc3ccccc3)nc(N3CCC(C)CC3)c2C#N)cc1 | 35%
> 10 µM | CC(C)Nc1nc(SCc2ccccc2)nc(-c2ccc(Cl)cc2)c1C#N | 48%
> 10 µM | COc1ccc(-c2nc(SCc3ccccc3)nc(N3CCSCC3)c2C#N)cc1 | 13%
> 10 µM | COc1ccc(-c2nc(SCc3ccc(Br)cc3)nc(N3CCOCC3)c2C#N)cc1 | 36%
> 10 µM | CCOc1nc(SCc2ccccc2)nc(-c2ccc(Cl)cc2)c1C#N | 13%
> 10 µM | N#Cc1c(-c2ccc(Cl)cc2)nc(SCc2ccccc2)nc1N1CCC(Cc2ccccc2)CC1 | 17%
> 10 µM | CCn1c(SCc2ccccc2)nc(-c2ccc(OC)cc2)c(C#N)c1=O | 12%
> 10 µM | COc1ccc(-c2nc(SCc3ccccc3)nc(N3CCC(Cc4ccccc4)CC3)c2C#N)cc1 | 31%
> 10 µM | COc1ccc(-c2nc(SCc3ccccc3)n(C)c(=O)c2C#N)cc1 | 5%
> 10 µM | COc1nc(SCc2ccccc2)nc(-c2ccc(Cl)cc2)c1C#N | 10%
> 10 µM | COc1ccc(-c2nc(SCc3ccccc3)nc(NCCc3ccccc3)c2C#N)cc1 | 11%
